Measured values: PMC9366314 (Acta Pharmaceutica Sinica. B, 2022)

Experiments:
Type in all cases: cell-based
Gαq/11 = experiment: IP1 accumulation assay; settings: CHO-M1 cells, mean ± SEM (n = 3)
[1] = test system: MP41 cells (GNA11 Q209L mutation); experiment: Cell proliferation inhibition assay; settings: MP41, 72 h, read-out: Antiproliferation (IC50, μmol/L) MP41
In short: (§1)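 Uveal melanoma cells were grown in RPMI-1640 with 10% FBS at 37 °C, 5% CO2. They were resuspended at 3 × 10^3 cells/mL, seeded and left overnight. Cells were exposed to a concentration series of test compound for 72 h. CCK-8 was added for 2–4 h and absorbance read at 450 nm. IC50 values were fitted from the curves and reported as mean ± SEM, n = 3.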

[2] = test system: 92.1 cells (GNAQ Q209L mutation); experiment: Cell proliferation inhibition assay; settings: 72 h, read-out: Antiproliferation (IC50, μmol/L) 92.1
In short: as §1

SMILES	IP1 inhibition at 10 μmol/L (Gαq/11) [%]	IC50 [1] [µmol/L]	IC50 [2] [µmol/L]
c1ccc(-c2cn3c(n2)[C@H](CC2CCCCC2)N(C[C@@H]2CCCCN2)CC3)cc1 [GQ261]	27.0 ± 5.1	6.2 ± 0.8	11 ± 0.5
N[C@@H](CC1CCCCC1)CN1CCn2cc(-c3ccccc3)nc2[C@@H]1CC1CCCCC1 [GQ244]	45.8 ± 10.5	5.6 ± 0.3	9 ± 1.3
CC(C)[C@H](N)CN1CCn2cc(-c3ccccc3)nc2[C@@H]1CC1CCCCC1 [GQ238]	34.4 ± 1.7	6.2 ± 0.7	7.3 ± 0.7
CC[C@H](C)[C@H](N)C(=O)N1CCn2cc(C3CCNCC3)nc2[C@@H]1CC1CCCCC1 [GQ230]	13.7 ± 0.6	> 40	> 40
N[C@H](CN1CCn2cc(-c3ccccc3)nc2[C@@H]1CC1CCCCC1)C1CCCCC1 [GQ245]	46.8 ± 8.6	5 ± 0.3	5.7 ± 0.1
CN1CCC[C@H]1CN1CCn2cc(-c3ccccc3)nc2[C@@H]1C1CCCCC1 [GQ267]	8.9 ± 0.8	> 40	> 40
N[C@@H](CCCO)CN1CCn2cc(-c3ccccc3)nc2[C@@H]1CC1CCCCC1 [GQ251]	51.2 ± 4.9	7.4 ± 0.8	12.6 ± 0.7
CC[C@H](C)[C@H](N)C(=O)N1CCn2cc(-c3ccncc3)nc2[C@@H]1CC1CCCCC1 [GQ222]	27.0 ± 5.2	> 40	> 40
CC[C@H](C)[C@H](N)C(=O)N1CCn2cc(-c3nccs3)nc2[C@@H]1CC1CCCCC1 [GQ226]	29.5 ± 3.0	> 40	> 40
CC(C)C[C@H](N)CN1CCn2cc(-c3ccccc3)nc2[C@@H]1CC1CCCCC1 [GQ237]	43.0 ± 3.3	4 ± 1.3	5.8 ± 0.1
CC[C@H](C)[C@H](N)C(=O)N1CCn2cc(-c3ccoc3)nc2[C@@H]1CC1CCCCC1 [GQ224]	31.5 ± 6.0	> 40	> 40
CC[C@H](C)[C@H](N)CN1CCn2cc(-c3ccccc3)nc2[C@@H]1CC1CCCCC1 [GQ236]	48.4 ± 2.4	10.1 ± 0.2	9.3 ± 0.5
NCCCC[C@H](N)CN1CCn2cc(-c3ccccc3)nc2[C@@H]1CC1CCCCC1 [GQ254]	44.2 ± 0.3	8 ± 0.6	11.2 ± 0.7
N[C@@H](Cc1ccccc1)CN1CCn2cc(-c3ccccc3)nc2[C@@H]1CC1CCCCC1 [GQ258]	48.3 ± 6.5	7.9 ± 1.5	11.6 ± 1.4
CC[C@H](C)[C@H](N)C(=O)N1CCn2cc(C3CCC(F)(F)CC3)nc2[C@@H]1CC1CCCCC1 [GQ233]	22.2 ± 1.9	> 40	> 40
CC[C@H](C)[C@H](N)C(=O)N1CCn2cc(-c3cccnc3)nc2[C@@H]1CC1CCCCC1 [GQ221]	20.0 ± 0.6	> 40	> 40
CC[C@H](C)[C@H](N)C(=O)N1CCn2cc(-c3ccco3)nc2[C@@H]1CC1CCCCC1 [GQ223]	16.6 ± 1.2	> 40	> 40
CSCC[C@H](N)CN1CCn2cc(-c3ccccc3)nc2[C@@H]1CC1CCCCC1 [GQ247]	44.5 ± 3.4	5.6 ± 0.2	6 ± 0.3
CC[C@H](C)[C@H](N)C(=O)N1CCn2cc(-c3ccccn3)nc2[C@@H]1CC1CCCCC1 [GQ220]	20.8 ± 1.1	> 40	> 40
C[C@H](N)CN1CCn2cc(-c3ccccc3)nc2[C@@H]1CC1CCCCC1 [GQ239]	50.2 ± 5.2	6 ± 0.6	11.6 ± 0.6
N[C@@H](Cc1c[nH]c2ccccc12)CN1CCn2cc(-c3ccccc3)nc2[C@@H]1CC1CCCCC1 [GQ257]	33.2 ± 1.3	6 ± 0.3	9.6 ± 0.5
NCCC[C@H](N)CN1CCn2cc(-c3ccccc3)nc2[C@@H]1CC1CCCCC1 [GQ253]	32.4 ± 1.0	9.2 ± 0.6	9.7 ± 0.4
N[C@H](CO)CN1CCn2cc(-c3ccccc3)nc2[C@@H]1CC1CCCCC1 [GQ248]	49.7 ± 9.5	7.9 ± 0.7	10.9 ± 0.5

SMILES	IP1 inhibition at 10 μmol/L (Gαq/11) [%]	IC50 [1] [µmol/L]	IC50 [2] [µmol/L]
NCCN1CCn2cc(-c3ccccc3)nc2[C@@H]1CC1CCCCC1 [GQ240]	22.5 ± 4.2	7.4 ± 0.3	9.6 ± 0.6
CCc1cn2c(n1)[C@H](CC1CCCCC1)N(C(=O)[C@@H](N)[C@@H](C)CC)CC2 [GQ235]	22.3 ± 1.3	> 40	> 40
CCC[C@H](N)CN1CCn2cc(-c3ccccc3)nc2[C@@H]1CC1CCCCC1 [GQ242]	41.0 ± 6.0	5 ± 0.1	4.7 ± 0.4
CC[C@H](C)[C@H](N)C(=O)N1CCn2cc(C3=CCCCC3)nc2[C@@H]1CC1CCCCC1 [GQ228]	24.8 ± 1.5	11 ± 0.1	19 ± 0.6
N[C@@H](Cc1ccc(O)cc1)CN1CCn2cc(-c3ccccc3)nc2[C@@H]1CC1CCCCC1 [GQ256]	47.6 ± 5.0	9 ± 1.2	8.7 ± 0.7
CC[C@H](C)[C@H](N)C(=O)N1CCn2cc(C3CCCC3)nc2[C@@H]1CC1CCCCC1 [GQ229]	15.8 ± 1.8	> 40	> 40
CC[C@H](N)CN1CCn2cc(-c3ccccc3)nc2[C@@H]1CC1CCCCC1 [GQ241]	31.3 ± 9.0	5.9 ± 0.5	6.6 ± 0.2
CC[C@H](C)[C@H](N)C(=O)N1CCn2cc(C3CCCCC3)nc2[C@@H]1CC1CCCCC1 [GQ227]	18.4 ± 0.9	21.2 ± 0.5	21.6 ± 0.6
N[C@@H](Cc1c[nH]cn1)CN1CCn2cc(-c3ccccc3)nc2[C@@H]1CC1CCCCC1 [GQ259]	36.3 ± 0.9	5.8 ± 0.6	10.7 ± 0.8
CC(C)C[C@@H]1c2nc(-c3ccccc3)cn2CCN1C[C@@H]1CCCN1C [GQ266]	17.5 ± 1.1	> 40	> 40
N=C(N)NCCC[C@H](N)CN1CCn2cc(-c3ccccc3)nc2[C@@H]1CC1CCCCC1 [GQ255]	27.7 ± 6.7	> 40	> 40
CC[C@H](C)[C@H](N)C(=O)N1CCn2cc(C(C)C)nc2[C@@H]1CC1CCCCC1 [GQ234]	10.8 ± 1.4	> 40	> 40
NCC[C@H](N)CN1CCn2cc(-c3ccccc3)nc2[C@@H]1CC1CCCCC1 [GQ252]	35.9 ± 7.3	5.2 ± 0.7	3.5 ± 0.3
CC(C)[C@@H]1c2nc(-c3ccccc3)cn2CCN1C[C@@H]1CCCN1C [GQ265]	13.5 ± 0.5	> 40	> 40
CC(C)(C)[C@H](N)CN1CCn2cc(-c3ccccc3)nc2[C@@H]1CC1CCCCC1 [GQ243]	41.6 ± 5.8	5.7 ± 0.7	9.6 ± 0.7
c1ccc(-c2cn3c(n2)[C@H](CC2CCCCC2)N(C[C@@H]2CCCN2)CC3)cc1 [GQ260]	53.4 ± 7.0	6.7 ± 0.6	11.6 ± 1.2
CC[C@H](C)[C@H](N)C(=O)N1CCn2cc(-c3cccs3)nc2[C@@H]1CC1CCCCC1 [GQ225]	28.7 ± 1.6	25.3 ± 0.9	18.8 ± 1.7
C[C@H](O)[C@H](N)CN1CCn2cc(-c3ccccc3)nc2[C@@H]1CC1CCCCC1 [GQ249]	44.1 ± 3.0	5.8 ± 0.6	11.4 ± 0.3
CC[C@H](C)[C@H](N)C(=O)N1CCn2cc(C3CCOCC3)nc2[C@@H]1CC1CCCCC1 [GQ231]	20.6 ± 2.1	> 40	> 40
N[C@H](CS)CN1CCn2cc(-c3ccccc3)nc2[C@@H]1CC1CCCCC1 [GQ246]	40.4 ± 7.0	14.9 ± 0.8	15.8 ± 1
N[C@@H](CCO)CN1CCn2cc(-c3ccccc3)nc2[C@@H]1CC1CCCCC1 [GQ250]	41.8 ± 2.7	6.9 ± 1	10.4 ± 0.2
CC(C)[C@H]1c2nc(-c3ccccc3)cn2CCN1C[C@@H]1CCCN1C [GQ264]	5.9 ± 1.1	> 40	> 40
CC[C@H](C)[C@H](N)C(=O)N1CCn2cc(C3CCC(C)(C)CC3)nc2[C@@H]1CC1CCCCC1 [GQ232]	10.9 ± 0.7	19.8 ± 0.1	16.1 ± 1
